# Columns and labels:
# [1] = system: Staphylococcus aureus; assay: Antibacterial activity against methicillin-resistant Staphylococcus aureus ATCC BAA-44 after overnight incubation by broth microdilution assay in presence of 4 ug/ml amoxicillin and 2 ug/ml clavulanic acid; assay type: functional
# In short: (§1)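 Resensitization screen: compound from a 5 mg/mL DMSO stock, 2-fold serially diluted in MHB from 32 μg/mL final. Antibiotic was held at its CLSI-susceptible level: amoxicillin/clavulanic acid 4/2 μg/mL, cefazolin 8 μg/mL, meropenem 4 μg/mL. Final MRSA inoculum OD600 0.001, overnight at 37 °C with shaking. MRC was the concentration giving no visible overnight growth.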
# [2] = system: Staphylococcus aureus; assay: Antibacterial activity against methicillin-resistant Staphylococcus aureus ATCC BAA-44 after overnight incubation by broth microdilution assay in presence of 8 ug/ml cefazolin; assay type: functional; in short: as §1
# [3] = system: Staphylococcus aureus; assay: Antibacterial activity against methicillin-resistant Staphylococcus aureus ATCC 33592 after overnight incubation by broth microdilution assay in presence of 4 ug/ml meropenem; assay type: functional; in short: as §1
# [4] = Cytotoxicity against human HeLa cells after 24 hrs by CellTiter-Glo assay; assay type: cell-based
# In short: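 HeLa cells seeded at 20 000 cells/well in DMEM with 10% FCS and 1% penicillin/streptomycin, grown 16 h at 37 °C, 5% CO2. Medium renewed, then compound added in DMSO to final 0.5–32 μg/mL, triplicate series. After 24 h at 37 °C, plates equilibrated to room temperature and viability read by CellTiter-Glo luminescence.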
# [5] = system: Staphylococcus aureus; assay: Antibacterial activity against methicillin-resistant Staphylococcus aureus ATCC BAA-44 after 18 hrs by broth microdilution assay; assay type: functional; conditions: ATCC BAA-44, 18 h
# In short: (§2)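 Day culture (OD600 0.15–0.4) diluted to OD600 0.002, then 2-fold on plating for a final inoculum of OD600 0.001. Plates were incubated at 37 °C with shaking for 18 h before reading growth.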
# [6] = system: Staphylococcus aureus; assay: Antibacterial activity against methicillin-resistant Staphylococcus aureus ATCC 33592 after 18 hrs by broth microdilution assay; assay type: functional; conditions: ATCC 33592, 18 h; in short: as §2
# [7] = system: Staphylococcus aureus; assay: Antibacterial activity against methicillin-sensitive Staphylococcus aureus ATCC 25923 after 18 hrs by broth microdilution assay; assay type: functional; conditions: ATCC 25923, 18 h
# In short: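 CLSI broth microdilution in Mueller–Hinton broth. Day culture (OD600 0.15–0.4) diluted to OD600 0.002, then 2-fold on addition to wells, giving a final inoculum of OD600 0.001.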
# [8] = system: Staphylococcus aureus; assay: Antibacterial activity against methicillin-resistant Staphylococcus aureus ATCC BAA-44 after 18 hrs by checkerboard test in presence of amoxicillin/clavulanic acid; assay type: functional
# In short: (§3)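 Checkerboard synergy test in MHB, plates in duplicate. Compound was 2-fold diluted across the rows (8 to 0.016 μg/mL). […] Final inoculum OD600 0.001, 37 °C with shaking, 18 h. FICI was taken as FICA + FICB, each the MIC in combination over the MIC alone.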
# [9] = system: Staphylococcus aureus; assay: Antibacterial activity against methicillin-resistant Staphylococcus aureus ATCC BAA-44 after 18 hrs by checkerboard test in presence of cefazolin; assay type: functional; in short: as §3
# [10] = system: Staphylococcus aureus; assay: Antibacterial activity against methicillin-resistant Staphylococcus aureus ATCC 33592 after 18 hrs by checkerboard test in presence of meropenem; assay type: functional; in short: as §3
# [11] = Hemolytic activity in human RBC at 64 ug/ml after 1 hr relative to control; assay type: ADME, cell-based, Erythrocyte; conditions: red blood cells, read-out: Activity
# In short: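 Freshly drawn heparinized human blood centrifuged; RBCs washed three times in D-PBS and diluted to 1% of original pellet volume. Compound in DMSO added to final 64, 16 and 4 μg/mL. Incubated at 37 °C for 1 h with shaking, then centrifuged; supernatant hemoglobin read at 415 nm. Percent hemolysis taken against 1% Triton X-100 (100%) with DMSO as negative control. Triplicate; run within 3 h of the draw.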
# [12] = Ratio of hemolytic activity in human RBC to antibacterial activity against methicillin-resistant Staphylococcus aureus ATCC BAA-44 in presence of 4 ug/ml amoxicillin and 2 ug/ml clavulanic acid
# [13] = Ratio of hemolytic activity in human RBC to antibacterial activity against methicillin-resistant Staphylococcus aureus ATCC BAA-44 in presence of 8 ug/ml cefazolin
# [14] = Ratio of hemolytic activity in human RBC to antibacterial activity against methicillin-resistant Staphylococcus aureus ATCC 33592 in presence of 4 ug/ml meropenem
smiles,measurement,setting,value
C=C1CCC[C@@H]2Nc3c(F)cc(Br)cc3[C@]12CCNS(=O)(=O)c1ccc(Br)cc1,MRC,[1],1 µg/mL
same,MRC,[2],1 µg/mL
same,MRC,[3],1 µg/mL
same,GI50 at 24 h,[4],22 µg/mL
same,MIC,[5],> 64 µg/mL
same,MIC,[6],> 64 µg/mL
same,MIC,[7],> 64 µg/mL
same,fractional inhibitory concentration index (FICI),[8],0.0315
same,fractional inhibitory concentration index (FICI),[9],0.0156
same,fractional inhibitory concentration index (FICI),[10],0.0315
same,"hemolysis at 1 h, 64 ug/ml",[11],< 2%
same,Ratio,[12],64
same,Ratio,[13],64
same,Ratio,[14],64

# Reference: ChEMBL document CHEMBL3259770, “Structure-activity relationship studies of the tricyclic indoline resistance-modifying agent” (J Med Chem, 2014)
